Active and inactive are the calls of the source. The rule behind the calls is not given here.
Key:
Trypanosoma brucei [1] = test: Potentiation of methotrexate-induced antitrypanosomal activity against Trypanosoma brucei Lister 427 bloodstream form at 10 uM after 72 hrs by resazurin dye-based assay; type: functional
[2] = Cytotoxicity against human A549 cells assessed as growth inhibition at 10 uM after 48 hrs by CellTiter-Glo assay relative to control; values are per cent of control; details: A549 cells
CYP2C19 = CYP2C19 (Homo sapiens, UniProt P33261); test: Inhibition of human microsomal CYP2C19 expressed in baculovirus infected BTI-TN-5B1-4 cells at 10 uM incubated for 30 mins by luciferase assay relative to control; type: ADME
How it was run: (§1)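 CYP1A2, 2C9, 2C19, 2D6 and 3A4 in microsomes from baculovirus-infected insect cells, each with a P450-Glo luminogenic substrate. Inhibition read as loss of light; single-point at 10 μM, triplicate.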

Trypanosoma brucei [3] = test: Potentiation of methotrexate-induced antitrypanosomal activity against Trypanosoma brucei Lister 427 bloodstream form at 10 uM after 72 hrs by resazurin dye-based assay relative to control; type: functional
Aurora kinase B = Aurora kinase B (Homo sapiens, UniProt Q96GD4); test: Inhibition of recombinant full-length human aurora B kinase expressed in baculovirus system at 10 uM using MBP as substrate incubated for 45 mins by ADP-glo kinase assay; details: probe MBP
How it was run: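 Aurora B activity measured as ADP formation via coupled luciferase ADP-Glo luminescence; single-point at 10 μM, triplicate.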

CYP2C9 = CYP2C9 (Homo sapiens, UniProt P11712); test: Inhibition of human microsomal CYP2C9 expressed in baculovirus infected BTI-TN-5B1-4 cells at 10 uM incubated for 30 mins by luciferase assay relative to control; type: ADME; how it was run: as §1
[4] = target: T1, Pteridine reductase, putative (Trypanosoma brucei) (UniProt Q581W1); test: Inhibition of Trypanosoma brucei PTR1 at 50 uM using H2B as substrate in presence of NADPH by photometric analysis relative to control
T1 sequence (whole entry): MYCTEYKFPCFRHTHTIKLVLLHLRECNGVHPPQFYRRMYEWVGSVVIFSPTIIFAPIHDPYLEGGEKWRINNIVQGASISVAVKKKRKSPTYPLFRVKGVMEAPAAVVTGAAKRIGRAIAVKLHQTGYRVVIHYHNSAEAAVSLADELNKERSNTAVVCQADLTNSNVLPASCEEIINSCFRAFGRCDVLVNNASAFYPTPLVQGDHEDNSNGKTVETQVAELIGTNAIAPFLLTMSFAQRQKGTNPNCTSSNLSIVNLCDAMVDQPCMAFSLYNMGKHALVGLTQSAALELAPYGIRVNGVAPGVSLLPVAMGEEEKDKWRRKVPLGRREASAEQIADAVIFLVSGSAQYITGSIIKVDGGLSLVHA

Trypanosoma brucei [5] = test: Antitrypanosomal activity against Trypanosoma brucei Lister 427 bloodstream form assessed as parasite growth inhibition at 50 uM after 72 hrs by SYBR Green assay relative to control; type: functional; details: for inhibition of growth at 50 µM: Lister 427, 72 h, read-out: GI
CYP2D6 = CYP2D6 (Homo sapiens, UniProt P10635); test: Inhibition of human microsomal CYP2D6 expressed in baculovirus infected BTI-TN-5B1-4 cells at 10 uM incubated for 30 mins by luciferase assay relative to control; type: ADME; how it was run: as §1
[6] = target: T2, Pteridine reductase 1 (Leishmania major) (UniProt Q01782); test: Inhibition of Leishmania major PTR1 at 50 uM using H2B as substrate in presence of NADPH by photometric analysis relative to control
T2 sequence (whole entry): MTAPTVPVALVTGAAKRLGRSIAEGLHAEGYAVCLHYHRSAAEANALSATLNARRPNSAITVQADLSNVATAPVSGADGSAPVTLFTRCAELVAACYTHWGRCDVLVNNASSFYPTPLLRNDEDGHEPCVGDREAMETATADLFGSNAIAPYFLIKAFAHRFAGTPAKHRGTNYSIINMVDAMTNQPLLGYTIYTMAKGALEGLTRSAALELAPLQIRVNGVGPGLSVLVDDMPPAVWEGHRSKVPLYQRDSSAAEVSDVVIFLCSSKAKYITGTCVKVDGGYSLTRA

[7] = Cytotoxicity against human THP1 cells assessed as viable cells at 100 uM after 72 hrs by MTT assay relative to control; type: cell-based, THP-1; details: read-out: Activity
How it was run: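 THP-1-derived macrophages exposed to compounds for 72 h, tested at 100 μM or in dose-response; viability read by MTT colorimetric assay.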

CYP1A2 = target: T3, CYP1A2 (Homo sapiens, UniProt P05177); test: Inhibition of human microsomal CYP1A2 expressed in baculovirus infected BTI-TN-5B1-4 cells at 10 uM incubated for 30 mins by luciferase assay relative to control; type: ADME; how it was run: as §1
T3 sequence (P05177 whole entry): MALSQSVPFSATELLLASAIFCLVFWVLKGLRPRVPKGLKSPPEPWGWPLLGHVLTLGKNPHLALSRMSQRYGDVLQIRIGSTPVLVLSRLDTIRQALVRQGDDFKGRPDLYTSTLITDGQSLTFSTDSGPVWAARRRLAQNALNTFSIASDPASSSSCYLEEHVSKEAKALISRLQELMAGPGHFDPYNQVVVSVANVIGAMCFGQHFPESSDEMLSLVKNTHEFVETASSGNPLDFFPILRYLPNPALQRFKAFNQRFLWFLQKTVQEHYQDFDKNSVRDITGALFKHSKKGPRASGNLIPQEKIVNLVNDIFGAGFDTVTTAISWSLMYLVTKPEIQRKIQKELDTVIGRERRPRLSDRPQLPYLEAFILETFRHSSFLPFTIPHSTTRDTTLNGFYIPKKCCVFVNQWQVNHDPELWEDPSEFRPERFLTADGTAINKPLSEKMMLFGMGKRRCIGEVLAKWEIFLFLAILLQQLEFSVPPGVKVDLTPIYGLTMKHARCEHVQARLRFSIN

Leishmania infantum = test: Antileishmanial activity against Leishmania infantum amastigote form assessed as parasite growth inhibition at 50 uM after 72 hrs by steady-Glo reagent based assay relative to control; type: functional; details: read-out: GI
How it was run: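 Intramacrophage L. infantum amastigotes in THP-1-derived macrophages, tested at 50 μM or in dose-response. Plates held 72 h at 37 °C, 5% CO2. Medium was replaced by PBS, macrophages lysed, and parasites read by Steady-Glo luminescence. High-content imaging gave host cell number, infection ratio (infected/total cells) and parasites per infected cell. Values are means of at least two independent experiments.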

[8] = Cytotoxicity against human WI38 cells assessed as growth inhibition at 10 uM after 48 hrs by CellTiter-Glo assay relative to control; values are per cent of control; details: WI38 cells
Trypanosoma cruzi = test: Antitrypanosomal activity against Trypanosoma cruzi amastigote form infected in human U2OS cells assessed as parasite growth inhibition at 50 uM after 72 hrs relative to control; type: functional; details: for inhibition of growth at 50 µM: read-out: GI
How it was run: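 U2OS monolayers grown for 24 h, then infected with tissue-derived trypomastigotes of T. cruzi Y strain. Compounds were added 24 h after infection at 50 μM (single-point) or in dose-response, with 72 h exposure. Plates were fixed, stained and analysed by high-content imaging; activity was normalized to infected and non-infected controls. Means of at least two experiments; benznidazole as reference.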

[9] = Cytotoxicity against human U2OS cells assessed as viable cells at 50 uM after 72 hrs by MTT assay relative to control; type: cell-based; details: read-out: Activity
CYP3A4 = CYP3A4 (Homo sapiens, UniProt P08684); test: Inhibition of human microsomal CYP3A4 expressed in baculovirus infected BTI-TN-5B1-4 cells at 10 uM incubated for 30 mins by luciferase assay relative to control; type: ADME; how it was run: as §1
[10] = Cytotoxicity against human 786-O cells assessed as inhibition of mitochondrial viability at 10 uM after 6 hrs by CMXRos staining based assay relative to control; type: cell-based, 786-0; details: read-out: INH
How it was run: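 Mitochondrial toxicity monitored by MitoTracker Red CMXRos uptake and high-content imaging; compound at 10 μM, triplicate.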

hERG (KCNH2) = hERG (KCNH2) (Homo sapiens, UniProt Q12809); test: Inhibition of human ERG at 10 uM incubated for 2 hrs by fluorescence polarisation assay relative to control
Trypanosoma brucei [11] = test: Antitrypanosomal activity against Trypanosoma brucei Lister 427 bloodstream form at 10 uM after 72 hrs by resazurin dye-based assay relative to control; type: functional
Trypanosoma brucei [12] = test: Antitrypanosomal activity against Trypanosoma brucei Lister 427 bloodstream form after 72 hrs by SYBR Green assay; type: functional, organism-based; details: Lister 427, 72 h

Chain of hERG (KCNH2) (Q12809 whole entry): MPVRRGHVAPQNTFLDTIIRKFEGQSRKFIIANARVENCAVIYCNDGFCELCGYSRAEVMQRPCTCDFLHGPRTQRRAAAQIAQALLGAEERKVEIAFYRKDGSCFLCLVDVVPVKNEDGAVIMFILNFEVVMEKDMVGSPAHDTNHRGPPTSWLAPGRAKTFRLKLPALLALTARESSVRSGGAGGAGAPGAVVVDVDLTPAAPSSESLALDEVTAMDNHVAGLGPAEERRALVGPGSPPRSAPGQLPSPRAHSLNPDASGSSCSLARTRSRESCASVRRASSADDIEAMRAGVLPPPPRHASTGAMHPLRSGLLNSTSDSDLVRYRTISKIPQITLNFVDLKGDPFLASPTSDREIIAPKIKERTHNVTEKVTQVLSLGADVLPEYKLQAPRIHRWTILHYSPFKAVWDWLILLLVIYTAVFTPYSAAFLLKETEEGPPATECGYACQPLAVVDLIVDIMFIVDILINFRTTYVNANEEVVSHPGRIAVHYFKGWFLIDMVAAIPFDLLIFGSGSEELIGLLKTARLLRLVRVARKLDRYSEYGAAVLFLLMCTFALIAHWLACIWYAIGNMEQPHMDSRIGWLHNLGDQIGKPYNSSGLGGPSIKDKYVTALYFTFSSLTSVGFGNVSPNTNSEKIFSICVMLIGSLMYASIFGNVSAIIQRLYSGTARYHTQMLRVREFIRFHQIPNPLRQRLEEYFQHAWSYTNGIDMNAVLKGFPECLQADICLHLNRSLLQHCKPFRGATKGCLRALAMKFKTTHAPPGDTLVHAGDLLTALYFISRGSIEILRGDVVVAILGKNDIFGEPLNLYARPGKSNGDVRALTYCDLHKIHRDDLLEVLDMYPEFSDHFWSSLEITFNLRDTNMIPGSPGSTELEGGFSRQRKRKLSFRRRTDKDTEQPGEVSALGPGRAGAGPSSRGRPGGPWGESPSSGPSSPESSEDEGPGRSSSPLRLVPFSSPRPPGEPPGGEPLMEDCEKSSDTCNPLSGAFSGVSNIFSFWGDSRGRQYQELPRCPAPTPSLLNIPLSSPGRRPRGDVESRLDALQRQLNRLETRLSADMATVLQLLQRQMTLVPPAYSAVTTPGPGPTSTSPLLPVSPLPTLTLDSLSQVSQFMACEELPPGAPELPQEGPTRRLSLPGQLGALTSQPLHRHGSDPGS
Chain of Aurora kinase B (Q96GD4 whole entry): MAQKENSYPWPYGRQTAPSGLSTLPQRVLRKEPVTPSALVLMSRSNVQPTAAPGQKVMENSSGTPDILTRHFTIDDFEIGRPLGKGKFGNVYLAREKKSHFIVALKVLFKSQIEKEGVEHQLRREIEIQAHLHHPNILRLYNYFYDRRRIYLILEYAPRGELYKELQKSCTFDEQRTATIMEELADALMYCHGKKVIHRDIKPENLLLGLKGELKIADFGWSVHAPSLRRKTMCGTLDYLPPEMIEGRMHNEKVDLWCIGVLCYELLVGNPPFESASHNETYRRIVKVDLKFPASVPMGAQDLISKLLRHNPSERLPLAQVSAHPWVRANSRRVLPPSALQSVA
Chain of CYP2C9 (P11712 whole entry): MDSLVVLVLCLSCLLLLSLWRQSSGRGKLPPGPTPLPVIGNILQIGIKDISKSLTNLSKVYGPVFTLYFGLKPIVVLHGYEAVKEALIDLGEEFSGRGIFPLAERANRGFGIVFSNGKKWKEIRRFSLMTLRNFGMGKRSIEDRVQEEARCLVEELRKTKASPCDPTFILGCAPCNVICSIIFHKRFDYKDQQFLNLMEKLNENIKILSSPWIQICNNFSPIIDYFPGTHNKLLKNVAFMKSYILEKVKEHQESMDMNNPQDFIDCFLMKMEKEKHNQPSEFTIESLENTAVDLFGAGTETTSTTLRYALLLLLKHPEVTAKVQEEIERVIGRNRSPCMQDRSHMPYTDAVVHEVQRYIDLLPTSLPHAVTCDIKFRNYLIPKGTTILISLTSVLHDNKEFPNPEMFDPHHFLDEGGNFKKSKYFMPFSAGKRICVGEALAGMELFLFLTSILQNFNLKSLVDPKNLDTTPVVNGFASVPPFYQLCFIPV
Chain of CYP2C19 (P33261 whole entry): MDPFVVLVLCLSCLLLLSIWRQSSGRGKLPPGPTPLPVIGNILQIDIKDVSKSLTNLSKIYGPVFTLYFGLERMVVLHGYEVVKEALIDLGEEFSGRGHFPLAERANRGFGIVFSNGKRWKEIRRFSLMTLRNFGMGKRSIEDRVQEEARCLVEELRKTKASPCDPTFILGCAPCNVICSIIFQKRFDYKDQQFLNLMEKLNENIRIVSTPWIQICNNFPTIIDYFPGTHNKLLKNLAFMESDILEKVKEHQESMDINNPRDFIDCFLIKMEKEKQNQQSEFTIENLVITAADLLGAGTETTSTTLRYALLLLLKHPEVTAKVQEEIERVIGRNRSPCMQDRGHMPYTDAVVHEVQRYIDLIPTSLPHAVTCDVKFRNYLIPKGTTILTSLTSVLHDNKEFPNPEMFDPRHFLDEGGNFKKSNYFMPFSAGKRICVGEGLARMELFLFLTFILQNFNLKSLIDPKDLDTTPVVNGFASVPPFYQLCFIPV
Chain of CYP2D6 (P10635 whole entry): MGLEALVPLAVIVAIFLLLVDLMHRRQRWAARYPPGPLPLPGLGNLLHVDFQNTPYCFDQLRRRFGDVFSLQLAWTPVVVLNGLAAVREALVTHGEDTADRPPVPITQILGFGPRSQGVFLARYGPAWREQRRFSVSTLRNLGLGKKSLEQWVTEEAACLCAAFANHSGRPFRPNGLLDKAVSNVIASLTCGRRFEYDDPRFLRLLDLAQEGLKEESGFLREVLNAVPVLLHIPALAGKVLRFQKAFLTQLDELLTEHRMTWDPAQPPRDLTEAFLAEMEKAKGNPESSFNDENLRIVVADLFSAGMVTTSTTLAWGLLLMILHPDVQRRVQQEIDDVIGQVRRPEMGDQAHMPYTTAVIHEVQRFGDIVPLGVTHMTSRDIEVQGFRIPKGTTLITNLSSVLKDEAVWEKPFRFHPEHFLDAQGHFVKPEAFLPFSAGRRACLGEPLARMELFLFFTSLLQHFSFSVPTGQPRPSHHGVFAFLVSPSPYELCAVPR
Chain of CYP3A4 (P08684 whole entry): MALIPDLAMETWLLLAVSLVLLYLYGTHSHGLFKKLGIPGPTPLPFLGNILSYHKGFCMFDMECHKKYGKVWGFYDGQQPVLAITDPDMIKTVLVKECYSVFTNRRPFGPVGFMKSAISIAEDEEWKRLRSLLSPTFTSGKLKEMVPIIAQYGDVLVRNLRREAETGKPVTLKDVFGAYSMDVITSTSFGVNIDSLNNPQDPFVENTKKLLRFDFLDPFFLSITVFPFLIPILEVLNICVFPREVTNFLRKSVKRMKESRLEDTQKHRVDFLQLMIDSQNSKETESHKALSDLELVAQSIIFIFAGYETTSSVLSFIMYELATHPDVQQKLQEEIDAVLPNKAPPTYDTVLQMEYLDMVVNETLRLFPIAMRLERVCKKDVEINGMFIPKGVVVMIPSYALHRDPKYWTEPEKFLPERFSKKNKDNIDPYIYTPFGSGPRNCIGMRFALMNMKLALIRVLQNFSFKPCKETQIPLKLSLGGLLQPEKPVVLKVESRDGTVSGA

Row | SMILES | inhibition at 0.5 h, 10 µM (CYP2C19) [%] | inhibition at 0.75 h, 10 µM (Aurora kinase B) [%] | inhibition at 0.5 h, 10 µM (CYP2C9) [%] | inhibition [4] | inhibition at 0.5 h, 10 µM (CYP2D6) [%] | inhibition [6] [%] | inhibition at 0.5 h, 10 µM (CYP1A2) [%] | inhibition at 0.5 h, 10 µM (CYP3A4) [%] | PF (Trypanosoma brucei [1]) | cell growth (% of control) at 48 h, 10 µM [2] [%] | Activity (Trypanosoma brucei [3]) [%] | inhibition of growth at 50 µM (Trypanosoma brucei [5]) [%] | viability at 72 h, 100 µM [7] [%] | inhibition of growth at 50 µM (Leishmania infantum) [%] | cell growth (% of control) at 48 h, 10 µM [8] [%] | inhibition of growth at 50 µM (Trypanosoma cruzi) [%] | viability at 72 h, 50 µM [9] [%] | cytotoxicity at 6 h, 10 µM [10] [%] | inhibition at 2 h, 10 µM (hERG (KCNH2)) [%] | Activity (Trypanosoma brucei [11]) [%] | further results
1 | NC(=S)N/N=C/c1csc2ccccc12 | -17.1 | -4.29 | 14.6 | 3.09% | 22.1 | 4.9 | 100 | 5.98 | 1.16 | 101 | 52.33 | 3.57 | 44.9 | 24.4 | 95.3 | 24.3 | 152 | 12.6 | -5.27 | 21 | 
2 | NC(=S)N/N=C/c1cccc(-c2ccccc2)c1 | -27.2 | -4.25 | 14.7 | 9.25% | 20.6 | 3.5 | 83.9 | 5.26 | 1.77 | 110 | 93.5 | 0.9 | 45.2 | 35.8 | 111 | 20.2 | 112 | 4.4 | 5.99 | 28.5 | 
3 | NC(=S)N/N=C/c1cccc(-c2ccc3c(c2)OCO3)c1 | 48.4 | -3.81 | 45.3 | 0.16% | 76.9 | 0.33 | 101 | 69.7 | 1.53 | 111 | 96.33 | 61.8 | 2.61 | 46.9 | 91.9 | 71.3 | 81.5 | 15.7 | 9.13 | 38.67 | 
4 | N/C(S)=N/N=C/c1ccc(Cl)c(Cl)c1 | -14.9 | -9.56 | 24.3 | inactive | 27.3 | 9.38 | 76.8 | -10.6 | 1.36 | 100 | 84 |  | 56.4 | 17.6 | 107 | 23.1 | 101 | 5.87 | -9.32 | 37.33 | growth inhibition (GI) (Trypanosoma brucei [5]): inactive

Now from value to compound, other results behind:

Row | inhibition at 0.5 h, 10 µM (CYP2C19) [%] | inhibition at 0.75 h, 10 µM (Aurora kinase B) [%] | inhibition at 0.5 h, 10 µM (CYP2C9) [%] | inhibition [4] | inhibition at 0.5 h, 10 µM (CYP2D6) [%] | inhibition [6] [%] | inhibition at 0.5 h, 10 µM (CYP1A2) [%] | inhibition at 0.5 h, 10 µM (CYP3A4) [%] | SMILES | PF (Trypanosoma brucei [1]) | cell growth (% of control) at 48 h, 10 µM [2] [%] | Activity (Trypanosoma brucei [3]) [%] | inhibition of growth at 50 µM (Trypanosoma brucei [5]) [%] | viability at 72 h, 100 µM [7] [%] | inhibition of growth at 50 µM (Leishmania infantum) [%] | cell growth (% of control) at 48 h, 10 µM [8] [%] | inhibition of growth at 50 µM (Trypanosoma cruzi) [%] | viability at 72 h, 50 µM [9] [%] | cytotoxicity at 6 h, 10 µM [10] [%] | inhibition at 2 h, 10 µM (hERG (KCNH2)) [%] | Activity (Trypanosoma brucei [11]) [%] | further results
5 | -20.7 | -5.27 | 4.24 | inactive | 8.57 | 1.75 | 38.3 | -8.16 | Cc1ccsc1/C=N/NC(N)=S | 1.05 | 91.9 | 34.17 | 17.3 | 76 | 8.28 | 85.4 | 24.9 | 95.8 | 2.15 | -5.98 | 8.33 | 
6 | -20.6 | 6.53 | -6.44 | 13.7% | -18.9 | 7.6 | 18.6 | -4.38 | NC(=S)N/N=C/c1ccccc1O | 1.49 | 117 | 62.5 | 97.9 | 54.7 | 24.1 | 108 | 86.1 | 58 | -1.49 | 4.46 | 17.83 | EC50 (Trypanosoma brucei [12]): 31.5 µM
7 | -39.5 | -10.5 | 3.06 | 7.43% | -6.6 | 3.6 | -1.56 | -13.1 | NC(=S)N/N=C/c1ccc(N)cc1 | 2.58 | 125 | 73.67 |  | 74.4 | 38.6 | 121 |  | 125 | -7.54 | 3.02 | 4.33 | growth inhibition (GI) (Trypanosoma brucei [5]): inactive; growth inhibition (GI) (Trypanosoma cruzi): inactive

Source: ChEMBL document CHEMBL4196006, “Aryl thiosemicarbazones for the treatment of trypanosomatidic infections” (Eur J Med Chem, 2018)
